MT1-MMP act inh – blockers of MT1-MMP proenzyme processing, primary screen, HT1080 RFP-PRO-GFP cells, GFP/RFP fluorescence; GFP/RFP ratio fluorescence, overnight; percent of plate control window, DMSO zero; GFP/RFP ratio change, % at 20 µM; 360,000 compounds, 0.061% hits;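 active = GFP/RFP ratio change of at least 30% with cell ATP level not reduced by more than half and red fluorescence within 50% of control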
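Assay system: HT1080 cells carrying an RFP-PRO-GFP reporter | Dosing: Single dose of 20 µM compound, 1% DMSO final | Incubation: Cells overnight before dosing, compound overnight, 37 °C, 5% CO2 | Evaluation: GFP/RFP fluorescence ratio | Control set: DMSO and RFP-L50D-GFP cell wells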
Rpn11 inh – Rpn11 (PSMD14) deubiquitinase inhibitors, primary screen, biochemical, fluorescence polarization, uHTS. AID 588493, 2011. human 26S proteasome, Ub4-pepOG fluorescence polarization; 20S core pre-blocked with epoxomicin. 26S proteasome non-ATPase regulatory subunit 14 (Homo sapiens), O00487. inhibition, % at 20 µM. 360,000 compounds, 0.59% hits;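 active = inhibition at 20 µM, scaled to each plate's controls, above about 33%, limit read from the data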
SUMO1-SIM PPI – modulators of SUMO1 protein-protein interactions, primary screen, biochemical, uHTS; Small ubiquitin-related modifier 1 (Homo sapiens), P63165; inhibition, % at 20 µM; 360,000 compounds, 0.33% hits; SUMO1 binding to a labelled peptide, TR-FRET, 1 h; in the data active = inhibition above about 37%
SKN-1 inh – suppressors of acrylamide-induced Pgst-4::GFP reporter in worms, primary screen, SKN-1 inhibitor project, whole organism, uHTS, GFP/RFP fluorescence ratio, strain VP596; 360,000 compounds, 0.49% hits; inhibition, % at 21.8 µM; C. elegans VP596 Pgst-4::GFP/RFP ratio, 24 h;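 active = interference check ratio from 0.5 to 1.5 plus GFP to RFP signal ratio inhibition reaching or exceeding a fixed threshold, cut at about 30% in these data, passing the limit was not always enough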
DNMT1 block – human DNMT1 methyltransferase inhibitors, primary screen, biochemical, molecular beacon, fluorescence, HinP1I cleavage, uHTS. inhibition (reported as % activation of signal), % at 10 µM. 360,000 compounds, 0.83% hits; in the data active = inhibition above about 50%
CSN inh – inhibitors of CSN-mediated cullin deneddylation, primary screen, biochemical, fluorescence polarization, uHTS. inhibition, % at 12.5 µM. Purified CSN, SCF-Nedd8-OG deneddylation. 360,000 compounds, 0.38% hits. COP9 signalosome complex subunit 5 (Homo sapiens), Q92905;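 active = pattern-corrected inhibition above about 35%, with an unprinted fluorescence ratio check between 0.5 and 1.5, limit read from the data, passing the limit was not always enough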;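 also: 0% = enzyme with substrate and 100% = substrate without enzyme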
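Detection – fluorescence polarization · System – HEK293T-derived human Csn5 enzyme · Controls – substrate-only high control, full reaction low control · Timing – 90 min, room temperature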
Rpn11 confirm – Rpn11 (PSMD14) deubiquitinase inhibitors, confirmation, biochemical, fluorescence polarization, single concentration; purified human 26S proteasome, Ub4-pepOG fluorescence polarization; proteasome pretreated with epoxomicin; inhibition, % at 20 µM; shares compounds with Rpn11 inh; 1,900 compounds, 29% hits; AID 602318, 2012
MMP-2 counter – MMP-2 enzyme inhibition, confirmation, counter-screen for RPN11 inhibitor project, biochemical, fluorescence, single concentration | recombinant MMP-2, FRET peptide cleavage fluorescence | 1,900 compounds, 4% hits | AID 602330, 2012 | shares compounds with Rpn11 inh | inhibition, % at 20 µM;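 also: human MMP-2 activated beforehand with APMA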
Thrombin FP – bovine thrombin protease inhibition, confirmation, counter-screen for Rpn11 inhibitor project, biochemical, fluorescence polarization, single concentration | shares compounds with Rpn11 inh | bovine thrombin cleavage of Ub4-pepOG | inhibition, % at 20 µM | 1,900 compounds, 13% hits | AID 602333, 2012;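 active = mean inhibition at least 40% at 20 µM, or signal 3 deviations below plate average, so some actives read negative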;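 also: plate controls were thrombin with DMSO for no effect and buffer wells lacking thrombin for full effect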
Numbers without * were called inactive; nt = no result given. Hits are enriched below; roughly 2.3% of the tested compounds scored in any of these assays. Rule as the data show it, unless noted: active = inhibition above about 40%; inactive = the rest.

SMILES | MT1-MMP act inh | Rpn11 inh | SUMO1-SIM PPI | SKN-1 inh | DNMT1 block | CSN inh | Rpn11 confirm | MMP-2 counter | Thrombin FP
COc1ccccc1/C=N/Nc1cc(C)nc2ccc(C)cc12 | 1 | -5 | 7 | 1 | 3 | -2 | nt | nt | nt
CN(C)c1ccc(/C=C/c2nc3ccccc3s2)cc1 | -64 | 49* | -10 | 27 | -7 | 18 | 32 | -5 | 24
Cc1cc(C)cc(CC(=O)N2CCC2(C)C(=O)NS(=O)(=O)c2ccccc2Cl)c1 (stereo not drawn) | 1 | 0 | 4 | 17 | 2 | 4 | nt | nt | nt
COc1ccc(C(=O)N/C(=C/c2ccco2)C(=O)N2CCCCCC2)cc1 | -11 | 50* | -3 | 16 | -4 | 3 | -4 | -32 | -18
COc1ccccc1Cc1c(-c2cccc(Br)c2)nc2c(C)cc(Br)cn12 | -2 | 42* | 2 | 16 | -8 | 4 | 15 | -7 | 20
O=C(OC1CCOC1=O)c1ccccc1C(=O)c1ccc(Cl)c([N+](=O)[O-])c1 (stereo not drawn) | -1 | -7 | -21 | -4 | 12 | 0 | nt | nt | nt
Cc1cc(C)cc(NS(=O)(=O)c2cnc(Cl)c(Cl)c2)c1 | -1 | 52* | 3 | 9 | -2 | -1 | 1 | -15 | 10
C=CCn1c(O)c(N=NC(=O)CNC(=O)/C=C/c2ccc(OC)cc2)c2ccccc21 | 0 | 0 | -30 | -7 | -2 | -2 | nt | nt | nt
Cc1ccc(C)c(N2CCN(C(C(=O)NC3CCCC3)c3ccco3)CC2)c1 (stereo not drawn) | -8 | nt | 15 | 29 | nt | 0 | nt | nt | nt
COc1ccc(-c2nc3c(C)cc(Br)cn3c2Cc2ccc(C)cc2)cc1OC | -1 | 10 | -5 | 20 | -9 | 0 | nt | nt | nt
Cc1cc(N)c(NC2=CC(=O)CC(C)(C)C2)cc1C | 3 | 54* | -2 | 2 | -2 | -5 | 8 | -9 | 3
O=C(NC1CCCCC1)C(c1ccc(C(F)(F)F)cc1)n1c(=O)c(-c2cc3ccccc3[nH]2)nc2ccccc21 (stereo not drawn) | -22 | nt | 4 | 24 | nt | 1 | nt | nt | nt
CSc1nsc(/C=C/Nc2ccc(Cl)cc2)c1C#N | -53 | 43* | -1 | 14 | 8 | 22 | 16 | -30 | -10
CCC(=O)N1CCC1(C)C(=O)Nc1ccc(OC(F)F)cc1 (stereo not drawn) | 0 | -2 | 0 | 9 | 0 | -1 | nt | nt | nt
CC1(C(=O)NS(=O)(=O)c2ccc(Cl)cc2)CCN1C(=O)CCC1CCCC1 (stereo not drawn) | 0 | -2 | 7 | 10 | 3 | 6 | nt | nt | nt
COc1ccc(-c2ccc3[nH]c4c(c3c2)CCN2C[C@@H]([C@H](C)O)[C@@H](N(C)C(=O)Nc3cc(Cl)cc(Cl)c3)C[C@@H]42)cc1 | -15 | 41* | -21 | 24 | -24 | 7 | 26 | 5 | 3
CCOC(=O)Cn1c(=NC(=O)c2nc3ccccc3s2)sc2cc(S(N)(=O)=O)ccc21 | -2 | 41* | -1 | -8 | 19 | 2 | 7 | -16 | -5
COC(=O)c1sc(N2C(=O)C(O)=C(C(=O)c3ccc(C)o3)C2c2ccc(F)cc2)nc1C (stereo not drawn) | -12 | 54* | -5 | 13 | -3 | 30 | 16 | 14 | -3
Cc1cc(Cl)ccc1Oc1ccccc1C(=O)CC#N | -2 | 56* | 2 | 4 | -5 | -9 | 28 | 22 | 25
Cc1nnc(C)c2c(C)n(C(c3ccccc3)c3ccccc3)c(C)c12 | -10 | 43* | -2 | 23 | -9 | 17 | -19 | -36 | -9
Nc1nc2ccccc2n1C(=O)c1ccco1 | 3 | 48* | 4 | 0 | -1 | -2 | -5 | -37 | -14
CCC(C)(C)NC(=O)Cc1ccc(OC)c(OC)c1 | 2 | 138* | 3 | 30 | 4 | 2 | 6 | -15 | -8
CN(C)C(=O)CSc1cccc2cccnc12 | 5 | 69* | 2 | 24 | -19 | 1 | 24 | -16 | -2
COC(=O)c1ccccc1NC(=O)N1CCc2ccc(NC(=O)c3ccccn3)cc2C1 | 2 | -2 | -8 | 7 | -4 | 6 | nt | nt | nt
Fc1ccc(-c2nnc3ccc(N4CCCC4)nn23)cc1 | -1 | 1 | 0 | -19 | 0 | 7 | nt | nt | nt
COc1cc([N+](=O)[O-])cc(/C=N/NC(=O)c2cc(-c3ccccc3)nc3ccccc23)c1O | nt | 89* | -3 | -5 | -1 | 24 | 68* | 31 | 11
COc1ccc(N2CCN(C(=O)Cc3ccc(S(=O)(=O)N4CCOCC4)s3)CC2)cc1 | -13 | 48* | -1 | -2 | 28 | 6 | 12 | 33 | 2
COCCN(C(=O)COC(=O)c1ccc2c(c1)OCO2)c1c(N)n(Cc2ccccc2)c(=O)[nH]c1=O | 2 | 2 | 5 | 3 | 1 | -1 | nt | nt | nt
COc1ccccc1/C=C/C=C1N=C(/C=C/c2ccc(Cl)cc2)OC/1=O | 11 | 60* | -2 | 10 | 10 | 11 | 11 | -52 | 4
COc1ccccc1C(=O)N1CCN(c2nc3cc(C)cc(C)c3cc2C#N)CC1 | 3 | 0 | -11 | 2 | -3 | 4 | nt | nt | nt
